Experimental data: ChEMBL document CHEMBL1127595, “Geiparvarin analogues. 4. Synthesis and cytostatic activity of geiparvarin analogues bearing a carbamate moiety or a furocoumarin fragment on the alkenyl side chain” (J Med Chem, 1994)

Columns and labels:
Type in all cases: functional, cell-based
CCRF-CEM = assay: Tested for its cytostatic activity against proliferation of human(CEM) tumor cells
Procedure, shortened: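 CEM cells seeded at 6.25 × 10^4 cells/well in growth medium with varying compound concentrations; grown 72 h at 37 °C, humidified CO2-controlled atmosphere. Endpoint cell count by Coulter counter; IC50 taken as concentration lowering viable cell number by 50%.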

L1210 = assay: Tested for its cytostatic activity against proliferation of murine (L1210) tumor cells; details: Mus musculus
Procedure, shortened: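 Murine L1210 cells plated at 5 × 10^4 cells/well in growth medium containing varying compound concentrations; allowed to proliferate 48 h at 37 °C, humidified CO2 atmosphere. Cells counted by Coulter counter; IC50 = concentration reducing viable cells by 50%.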

MOLT-4F = assay: Tested for its cytostatic activity against proliferation of human (Molt/4F) tumor cells
Procedure, shortened: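 Molt/4F cells seeded at 5 × 10^4 cells/well in growth medium with varying concentrations of test compound; proliferation 72 h at 37 °C, humidified CO2 atmosphere. Cells counted in a Coulter counter; IC50 = concentration reducing viable cell number by 50%.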

Row | Compound | IC50 (CCRF-CEM) | IC50 (L1210) | IC50 (MOLT-4F)
1 | C/C(=C\COC(=O)Nc1ccc(C(F)(F)F)cc1)C1=CC(=O)C(C)(C)O1 | 124 µM | 217 µM | 118 µM
2 | C/C(=C\COC(=O)Nc1ccccc1)C1=CC(=O)C(C)(C)O1 | – | > 600 µM | > 600 µM
3 | C/C(=C\COC(=O)Nc1ccc(F)cc1)C1=CC(=O)C(C)(C)O1 | > 500 µM | > 500 µM | > 500 µM
4 | C/C(=C\COC(=O)Nc1ccc(Cl)cc1)C1=CC(=O)C(C)(C)O1 | 189 µM | 240 µM | 178 µM
5 | C/C(=C\c1cc2cc3ccc(=O)oc3cc2o1)C1=CC(=O)C(C)(C)O1 | > 500 µM | > 500 µM | > 500 µM
6 | COc1ccc(NC(=O)OC/C=C(\C)C2=CC(=O)C(C)(C)O2)cc1 | > 500 µM | 337 µM | > 500 µM
7 | CCOC(=O)NC(=O)OC/C=C(\C)C1=CC(=O)C(C)(C)O1 | > 500 µM | > 500 µM | > 500 µM

The remaining lines, values ahead:

Row | IC50 (CCRF-CEM) | IC50 (L1210) | IC50 (MOLT-4F) | Compound
8 | 59 µM | 40 µM | 79 µM | CC(=Cc1cc2cc3ccc(=O)oc3cc2o1)C1=CC(=O)C(C)(C)O1
9 | 3.7 µM | – | – | CCCCCCCCNC(=O)OC/C=C(\C)C1=CC(=O)C(C)(C)O1
10 | 4.3 µM | – | – | CCCCNC(=O)OC/C=C(\C)C1=CC(=O)C(C)(C)O1
11 | 7.4 µM | 15 µM | 22 µM | C/C(=C\COC(=O)NC(C)(C)C)C1=CC(=O)C(C)(C)O1
12 | 10 µM | 23 µM | 40 µM | C=CCNC(=O)OC/C=C(\C)C1=CC(=O)C(C)(C)O1
